Changes are numbered by the printed parent chain.
Legend:
Details in all cases: stereoisomer not certain
OR4S2 (Homo sapiens) = molecular target: T1, OR4S2 (Homo sapiens) (UniProt Q8NH73)
T1 sequence (whole entry): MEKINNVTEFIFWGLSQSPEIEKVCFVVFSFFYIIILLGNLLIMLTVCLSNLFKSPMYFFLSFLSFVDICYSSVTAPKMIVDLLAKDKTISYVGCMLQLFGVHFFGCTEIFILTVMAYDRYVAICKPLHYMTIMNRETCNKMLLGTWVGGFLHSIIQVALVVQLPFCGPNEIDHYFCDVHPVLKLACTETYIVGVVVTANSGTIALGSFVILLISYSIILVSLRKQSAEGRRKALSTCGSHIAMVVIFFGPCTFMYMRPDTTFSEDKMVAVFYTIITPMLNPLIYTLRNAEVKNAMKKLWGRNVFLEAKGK
Procedure, shortened: (§1)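 Each entry records the cell line, G-protein, co-transfected protein and tags used. Methods varied with the source, often transient luciferase assays in mammalian cell lines. A receptor–molecule pair is called responsive (active) if the original authors judged its signal statistically different from baseline and non-responsive (inactive) otherwise.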

OR4X1 (Homo sapiens) = molecular target: T2, OR4X1 (Homo sapiens) (UniProt Q8NH49)
T2 sequence (whole entry): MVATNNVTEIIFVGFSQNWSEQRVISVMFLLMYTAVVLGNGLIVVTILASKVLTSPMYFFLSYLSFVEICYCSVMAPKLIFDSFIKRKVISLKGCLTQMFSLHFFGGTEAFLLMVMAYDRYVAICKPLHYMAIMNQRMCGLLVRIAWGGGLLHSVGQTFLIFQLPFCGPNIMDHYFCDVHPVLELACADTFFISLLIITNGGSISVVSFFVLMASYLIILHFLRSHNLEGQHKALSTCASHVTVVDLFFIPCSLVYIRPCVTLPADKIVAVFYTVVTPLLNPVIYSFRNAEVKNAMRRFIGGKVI
Procedure, shortened: as §1

OR4X2 (Homo sapiens) = molecular target: T3, OR4X2 (Homo sapiens) (UniProt Q8NGF9)
T3 sequence (whole entry): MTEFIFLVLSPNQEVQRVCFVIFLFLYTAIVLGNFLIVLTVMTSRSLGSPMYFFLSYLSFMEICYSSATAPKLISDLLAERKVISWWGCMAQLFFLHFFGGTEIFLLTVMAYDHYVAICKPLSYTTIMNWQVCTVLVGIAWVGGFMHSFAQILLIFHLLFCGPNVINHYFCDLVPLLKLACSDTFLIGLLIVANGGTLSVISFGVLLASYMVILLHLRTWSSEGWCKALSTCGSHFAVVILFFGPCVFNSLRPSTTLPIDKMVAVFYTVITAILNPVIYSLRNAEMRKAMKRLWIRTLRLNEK
Procedure, shortened: as §1

OR51A2 (Homo sapiens) = molecular target: T4, OR51A2 (Homo sapiens) (UniProt Q8NGJ7)
T4 sequence (whole entry): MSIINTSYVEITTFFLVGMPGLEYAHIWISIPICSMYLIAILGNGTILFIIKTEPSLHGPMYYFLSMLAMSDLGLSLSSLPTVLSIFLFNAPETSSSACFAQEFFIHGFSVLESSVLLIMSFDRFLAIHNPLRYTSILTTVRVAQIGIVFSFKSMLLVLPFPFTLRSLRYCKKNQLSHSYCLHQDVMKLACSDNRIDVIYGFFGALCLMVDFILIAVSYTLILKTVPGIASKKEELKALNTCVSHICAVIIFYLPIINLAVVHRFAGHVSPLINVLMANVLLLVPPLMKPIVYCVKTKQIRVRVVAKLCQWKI
Procedure, shortened: as §1

OR51A4 (Homo sapiens) = molecular target: T5, OR51A4 (Homo sapiens) (UniProt Q8NGJ6)
T5 sequence (whole entry): T4 sequence (whole entry) with G59E, T94I, S97N, S167N, P227L, E235Q, G267R, M288T, K289N, W311R
Procedure, shortened: as §1

OR51A7 (Homo sapiens) = molecular target: T6, OR51A7 (Homo sapiens) (UniProt Q8NH64)
T6 sequence (whole entry): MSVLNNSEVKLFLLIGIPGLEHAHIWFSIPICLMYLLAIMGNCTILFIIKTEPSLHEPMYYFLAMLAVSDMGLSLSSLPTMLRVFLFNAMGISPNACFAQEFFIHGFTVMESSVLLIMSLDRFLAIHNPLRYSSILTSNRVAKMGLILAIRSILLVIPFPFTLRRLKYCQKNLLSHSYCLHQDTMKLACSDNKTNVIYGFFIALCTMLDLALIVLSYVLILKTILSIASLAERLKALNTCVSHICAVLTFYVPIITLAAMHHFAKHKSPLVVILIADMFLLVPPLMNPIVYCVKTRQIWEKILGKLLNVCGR
Procedure, shortened: as §1

OR51B2 (Homo sapiens) = molecular target: T7, OR51B2 (Homo sapiens) (UniProt Q9Y5P1)
T7 sequence (whole entry): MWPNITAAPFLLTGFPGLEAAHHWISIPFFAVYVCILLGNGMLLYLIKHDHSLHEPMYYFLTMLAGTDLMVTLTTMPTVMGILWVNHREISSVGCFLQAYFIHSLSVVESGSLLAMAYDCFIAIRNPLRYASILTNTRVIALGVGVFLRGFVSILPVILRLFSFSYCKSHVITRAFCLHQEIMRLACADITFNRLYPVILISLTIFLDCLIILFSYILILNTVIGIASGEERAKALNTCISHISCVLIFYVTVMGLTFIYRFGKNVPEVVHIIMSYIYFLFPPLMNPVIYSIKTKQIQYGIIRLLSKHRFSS
Procedure, shortened: as §1

OR51B4 (Homo sapiens) = molecular target: T8, OR51B4 (Homo sapiens) (UniProt Q9Y5P0)
T8 sequence (whole entry): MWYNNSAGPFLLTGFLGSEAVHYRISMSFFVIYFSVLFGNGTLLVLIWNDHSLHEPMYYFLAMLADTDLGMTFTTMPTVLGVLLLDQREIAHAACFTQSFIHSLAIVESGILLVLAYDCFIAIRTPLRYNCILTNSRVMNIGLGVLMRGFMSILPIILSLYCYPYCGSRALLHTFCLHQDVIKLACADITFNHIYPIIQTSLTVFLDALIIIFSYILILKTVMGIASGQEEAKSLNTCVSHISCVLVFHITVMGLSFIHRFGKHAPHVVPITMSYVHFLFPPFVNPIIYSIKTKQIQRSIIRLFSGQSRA
Procedure, shortened: as §1

OR51B5 (Homo sapiens) = molecular target: T9, OR51B5 (Homo sapiens) (UniProt Q9H339)
T9 sequence (whole entry): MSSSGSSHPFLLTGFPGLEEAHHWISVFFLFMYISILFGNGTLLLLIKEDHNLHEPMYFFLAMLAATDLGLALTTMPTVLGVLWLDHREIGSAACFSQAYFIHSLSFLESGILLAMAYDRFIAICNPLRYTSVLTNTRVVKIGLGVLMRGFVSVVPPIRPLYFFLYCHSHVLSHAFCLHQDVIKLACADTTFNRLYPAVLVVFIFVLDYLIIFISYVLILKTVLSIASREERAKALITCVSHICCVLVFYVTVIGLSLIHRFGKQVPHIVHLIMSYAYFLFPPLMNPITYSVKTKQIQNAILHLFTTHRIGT
Procedure, shortened: as §1

OR51B6 (Homo sapiens) = molecular target: T10, OR51B6 (Homo sapiens) (UniProt Q9H340)
T10 sequence (whole entry): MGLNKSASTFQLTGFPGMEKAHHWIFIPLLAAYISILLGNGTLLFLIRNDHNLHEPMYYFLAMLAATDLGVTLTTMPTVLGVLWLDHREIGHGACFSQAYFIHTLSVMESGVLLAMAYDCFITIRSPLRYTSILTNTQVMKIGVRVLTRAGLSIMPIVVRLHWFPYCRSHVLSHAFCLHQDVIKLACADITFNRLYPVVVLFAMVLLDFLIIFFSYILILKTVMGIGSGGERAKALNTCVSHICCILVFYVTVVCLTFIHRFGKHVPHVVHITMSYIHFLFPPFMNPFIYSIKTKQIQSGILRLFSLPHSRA
Procedure, shortened: as §1

OR51D1 (Homo sapiens) = molecular target: T11, OR51D1 (Homo sapiens) (UniProt Q8NGF3)
T11 sequence (whole entry): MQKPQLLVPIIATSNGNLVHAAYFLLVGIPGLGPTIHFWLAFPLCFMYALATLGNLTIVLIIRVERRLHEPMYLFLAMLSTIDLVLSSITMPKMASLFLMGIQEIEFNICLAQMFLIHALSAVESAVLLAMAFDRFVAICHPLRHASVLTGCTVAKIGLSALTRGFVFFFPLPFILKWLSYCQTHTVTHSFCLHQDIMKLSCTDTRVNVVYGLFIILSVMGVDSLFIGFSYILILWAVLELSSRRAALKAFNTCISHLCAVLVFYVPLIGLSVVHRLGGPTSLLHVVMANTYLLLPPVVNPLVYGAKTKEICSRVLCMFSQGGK
Procedure, shortened: as §1

OR51E2 (Homo sapiens) = molecular target: T12, OR51E2 (Homo sapiens) (UniProt Q9H255)
T12 sequence (whole entry): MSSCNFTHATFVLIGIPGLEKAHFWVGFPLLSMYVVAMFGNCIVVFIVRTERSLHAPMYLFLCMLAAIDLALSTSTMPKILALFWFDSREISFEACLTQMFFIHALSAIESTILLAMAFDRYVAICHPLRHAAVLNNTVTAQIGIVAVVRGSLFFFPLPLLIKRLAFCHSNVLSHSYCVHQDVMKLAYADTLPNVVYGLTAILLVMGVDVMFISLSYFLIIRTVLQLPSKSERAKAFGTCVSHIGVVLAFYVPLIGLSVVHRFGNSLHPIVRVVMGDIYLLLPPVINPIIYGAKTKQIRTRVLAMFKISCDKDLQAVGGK
Procedure, shortened: as §1

OR51F1 (Homo sapiens) = molecular target: T13, OR51F1 (Homo sapiens) (UniProt A6NGY5)
T13 sequence (whole entry): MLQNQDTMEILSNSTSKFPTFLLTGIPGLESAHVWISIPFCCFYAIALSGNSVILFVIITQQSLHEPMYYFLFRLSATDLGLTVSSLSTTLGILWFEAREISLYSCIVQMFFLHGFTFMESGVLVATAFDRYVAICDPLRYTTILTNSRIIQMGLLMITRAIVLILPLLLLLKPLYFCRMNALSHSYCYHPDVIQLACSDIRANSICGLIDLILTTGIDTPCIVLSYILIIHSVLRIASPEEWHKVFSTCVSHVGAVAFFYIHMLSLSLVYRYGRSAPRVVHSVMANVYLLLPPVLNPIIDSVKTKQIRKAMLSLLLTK
Procedure, shortened: as §1

OR51F2 (Homo sapiens) = molecular target: T14, OR51F2 (Homo sapiens) (UniProt Q8NH61)
T14 sequence (whole entry): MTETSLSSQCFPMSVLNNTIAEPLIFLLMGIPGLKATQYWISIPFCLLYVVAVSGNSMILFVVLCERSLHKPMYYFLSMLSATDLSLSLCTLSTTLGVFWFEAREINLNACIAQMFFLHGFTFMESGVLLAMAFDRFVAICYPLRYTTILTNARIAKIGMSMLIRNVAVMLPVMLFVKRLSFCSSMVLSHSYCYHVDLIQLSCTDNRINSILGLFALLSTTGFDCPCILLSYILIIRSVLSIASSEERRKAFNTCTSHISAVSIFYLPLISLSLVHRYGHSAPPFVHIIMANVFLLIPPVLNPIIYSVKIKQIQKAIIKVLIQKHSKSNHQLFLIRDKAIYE
Procedure, shortened: as §1

OR51G1 (Homo sapiens) = molecular target: T15, OR51G1 (Homo sapiens) (UniProt Q8NGK1)
T15 sequence (whole entry): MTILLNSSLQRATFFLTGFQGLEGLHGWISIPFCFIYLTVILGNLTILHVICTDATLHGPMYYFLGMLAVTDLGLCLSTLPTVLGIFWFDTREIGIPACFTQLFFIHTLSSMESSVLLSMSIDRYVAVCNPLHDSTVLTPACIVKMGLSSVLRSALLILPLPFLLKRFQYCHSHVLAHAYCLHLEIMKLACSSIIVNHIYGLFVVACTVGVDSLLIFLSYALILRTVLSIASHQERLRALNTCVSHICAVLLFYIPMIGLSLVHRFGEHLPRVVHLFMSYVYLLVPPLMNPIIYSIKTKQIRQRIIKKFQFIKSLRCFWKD
Procedure, shortened: as §1

OR51G2 (Homo sapiens) = molecular target: T16, OR51G2 (Homo sapiens) (UniProt Q8NGK0)
T16 sequence (whole entry): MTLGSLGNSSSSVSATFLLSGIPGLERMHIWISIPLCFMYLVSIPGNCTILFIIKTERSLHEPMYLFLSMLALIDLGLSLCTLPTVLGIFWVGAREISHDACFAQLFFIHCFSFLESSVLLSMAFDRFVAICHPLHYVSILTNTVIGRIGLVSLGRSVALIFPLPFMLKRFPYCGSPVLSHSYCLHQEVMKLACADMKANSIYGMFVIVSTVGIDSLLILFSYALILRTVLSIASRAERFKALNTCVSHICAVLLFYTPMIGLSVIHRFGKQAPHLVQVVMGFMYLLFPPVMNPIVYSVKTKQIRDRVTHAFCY
Procedure, shortened: as §1

OR51H1 (Homo sapiens) = OR51H1 (Homo sapiens) (UniProt Q8NH63)
Procedure, shortened: as §1

OR51I1 (Homo sapiens) = molecular target: T17, OR51I1 (Homo sapiens) (UniProt Q9H343)
T17 sequence (whole entry): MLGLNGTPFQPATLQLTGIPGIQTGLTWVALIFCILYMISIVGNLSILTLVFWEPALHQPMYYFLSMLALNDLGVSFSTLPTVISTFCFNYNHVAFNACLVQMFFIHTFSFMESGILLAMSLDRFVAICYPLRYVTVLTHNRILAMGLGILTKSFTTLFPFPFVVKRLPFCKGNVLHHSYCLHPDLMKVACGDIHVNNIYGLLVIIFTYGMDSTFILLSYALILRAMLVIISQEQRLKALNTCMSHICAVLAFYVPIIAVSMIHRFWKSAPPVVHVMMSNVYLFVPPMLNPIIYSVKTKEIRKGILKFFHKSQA
Procedure, shortened: as §1

OR51E1 (Homo sapiens) = molecular target: T18, OR51E1 (Homo sapiens) (UniProt Q8TCB6)
T18 sequence (whole entry): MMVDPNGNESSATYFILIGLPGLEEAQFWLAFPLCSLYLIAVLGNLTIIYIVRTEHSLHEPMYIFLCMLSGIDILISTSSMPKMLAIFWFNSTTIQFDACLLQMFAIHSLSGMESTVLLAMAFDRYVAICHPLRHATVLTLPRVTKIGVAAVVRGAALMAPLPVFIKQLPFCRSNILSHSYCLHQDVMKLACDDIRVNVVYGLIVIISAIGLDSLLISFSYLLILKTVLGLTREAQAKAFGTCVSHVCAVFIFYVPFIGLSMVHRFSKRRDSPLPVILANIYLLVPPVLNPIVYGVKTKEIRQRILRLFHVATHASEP
Procedure, shortened: as §1

Measured: odorant receptor agonist call

Chain of OR51H1 (Homo sapiens) (Q8NH63 whole entry): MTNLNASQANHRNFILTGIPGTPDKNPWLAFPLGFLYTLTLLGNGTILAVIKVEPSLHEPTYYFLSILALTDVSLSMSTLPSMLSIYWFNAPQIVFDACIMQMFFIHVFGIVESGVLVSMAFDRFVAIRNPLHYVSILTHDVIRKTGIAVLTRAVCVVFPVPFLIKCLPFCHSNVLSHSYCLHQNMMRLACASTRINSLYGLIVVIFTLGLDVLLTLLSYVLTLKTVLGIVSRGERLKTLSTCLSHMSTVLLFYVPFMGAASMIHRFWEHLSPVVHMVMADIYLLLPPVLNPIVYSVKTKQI

CC(=O)c1c(C)c([N+](=O)[O-])c(C(C)(C)C)c([N+](=O)[O-])c1C
not listed: OR51E1 (Homo sapiens)
inactive: all other assays above

CCC1OC(C)=C(O)C1=O (stereo not given)
not listed: OR51F1 (Homo sapiens) | OR51H1 (Homo sapiens)
inactive: all other assays above
